Source: ChEMBL document CHEMBL1141512, “Arylsulfonamide CB2 receptor agonists: SAR and optimization of CB2 selectivity” (Bioorg Med Chem Lett, 2008)

Legend:
Homo sapiens = species on record: Homo sapiens; test: Selectivity for human CB2 receptor over human CB1 receptor by cAMP assay
Procedure, shortened: (§1)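 CHO cells stably expressing human CB2 or CB1 were seeded at 5000 cells/well and grown overnight at 37 °C. Compounds were added in stimulation buffer (1 mM IBMX, 0.25% BSA, 10 µM forskolin) for 30 min at 37 °C. cAMP was measured in lysates with a cAMP kit; 100% = forskolin-stimulated cAMP versus level with 200 nM CP-55940. EC50 came from a four-parameter logistic fit; efficacy is relative to CP-55940. Each run was triplicate, at least three times.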

Cannabinoid receptor 2 [1] = molecular target: T1, Cannabinoid receptor 2 (Homo sapiens, UniProt P34972); test: Agonist activity at human CB2 receptor expressed in CHO cells assessed as inhibition of forskolin-stimulated cAMP level; assay type: functional, cell-based
T1 sequence (P34972 whole entry, the tested form may be a part): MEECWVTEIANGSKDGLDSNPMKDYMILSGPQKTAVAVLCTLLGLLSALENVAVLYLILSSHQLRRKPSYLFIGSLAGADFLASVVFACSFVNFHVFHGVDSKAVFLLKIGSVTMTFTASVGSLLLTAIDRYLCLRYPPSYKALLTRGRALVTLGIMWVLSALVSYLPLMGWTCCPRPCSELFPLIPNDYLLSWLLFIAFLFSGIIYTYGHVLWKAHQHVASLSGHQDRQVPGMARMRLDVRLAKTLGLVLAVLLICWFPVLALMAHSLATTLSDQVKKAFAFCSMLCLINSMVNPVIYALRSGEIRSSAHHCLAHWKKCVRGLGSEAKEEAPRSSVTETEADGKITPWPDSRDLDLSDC
Procedure, shortened: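 CHO cells expressing human CB2, 5000 cells/well, incubated overnight at 37 °C. Compounds given in stimulation buffer with 1 mM IBMX, 0.25% BSA and 10 µM forskolin for 30 min at 37 °C. Cells lysed and cAMP read by enzyme-fragment kit. Forskolin-stimulated cAMP versus cAMP with 200 nM CP-55940 defines 100%. EC50 from four-parameter logistic fit. Triplicate, at least three runs.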

Cannabinoid receptor 2 [2] = molecular target: T1, Cannabinoid receptor 2; test: Agonist activity at human CB2 receptor expressed in CHO cells assessed as inhibition of forskolin-stimulated cAMP level relative to CP-55940; assay type: functional, cell-based; design: Activity: scale not given: the % may be the effect or the level left; procedure, shortened: as §1
Cannabinoid receptor 2 [3] = molecular target: T1, Cannabinoid receptor 2; test: Displacement of [3H]CP-55940 from human CB2 receptor expressed in HEK cells; assay type: cell-based, HEK293
Procedure, shortened: (§2)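 SPA binding with HEK membranes expressing human CB1 (2.5 µg/well) or CB2 (2 µg/well) on poly-L-lysine beads. Buffer: 50 mM Tris pH 7.5, 2.5 mM EDTA, 5 mM MgCl2, 0.8% fatty-acid-free BSA. Compounds at 1e-5 to 1e-10 M. [3H]-CP-55940 final 2.5 nM (CB1) or 4 nM (CB2). IC50 from four-parameter logistic fit, converted to Ki by Cheng-Prusoff.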

Cannabinoid receptor 1 = Cannabinoid receptor 1 (Homo sapiens, UniProt P21554); test: Displacement of [3H]CP-55940 from human CB1 receptor expressed in HEK cells; assay type: cell-based, HEK293; procedure, shortened: as §2
Chain of Cannabinoid receptor 1 (P21554 whole entry): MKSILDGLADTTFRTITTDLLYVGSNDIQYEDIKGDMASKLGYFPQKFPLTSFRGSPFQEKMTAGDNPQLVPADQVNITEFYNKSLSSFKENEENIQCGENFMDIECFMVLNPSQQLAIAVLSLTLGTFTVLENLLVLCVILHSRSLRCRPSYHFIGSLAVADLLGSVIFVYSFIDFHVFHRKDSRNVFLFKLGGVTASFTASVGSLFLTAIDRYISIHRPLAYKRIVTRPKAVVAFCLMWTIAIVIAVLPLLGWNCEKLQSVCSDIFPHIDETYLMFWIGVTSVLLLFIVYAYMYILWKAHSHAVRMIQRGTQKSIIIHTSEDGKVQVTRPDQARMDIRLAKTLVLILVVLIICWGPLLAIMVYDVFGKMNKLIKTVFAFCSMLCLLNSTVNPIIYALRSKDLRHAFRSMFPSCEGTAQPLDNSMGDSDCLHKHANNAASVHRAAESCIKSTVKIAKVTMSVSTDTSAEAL

| Compound | Selectivity ratio (Homo sapiens) | EC50 (Cannabinoid receptor 2 [1]) [nM] | Activity (Cannabinoid receptor 2 [2]) [%] | Emax (Cannabinoid receptor 2 [2]) [%] | Ki (Cannabinoid receptor 2 [3]) [nM] | Ki (Cannabinoid receptor 1) [nM] |
| --- | --- | --- | --- | --- | --- | --- |
| Cc1ccc(C(=O)NC2CCCCC2)cc1S(=O)(=O)N1CCCCC1 | 24 | 14 | 86 |  |  |  |
| O=C(NC1CCCCC1)c1ccc(Cl)c(S(=O)(=O)N2CCCC2)c1 | 85 | 3 | 74 |  |  |  |
| CC(C)c1ccc(C(=O)N2CCC3CCCCC3C2)cc1S(=O)(=O)N1CCCC1 (stereo not drawn) | 2860 | 0.4 | 101 |  |  |  |
| Cc1ccc(C(=O)NC2(C)CCCCC2)cc1S(=O)(=O)N1CCCCC1 |  | 18 | 58 |  |  |  |
| Cc1ccc(C(=O)N[C@@H](C)C2CCCCC2)cc1S(=O)(=O)N1CCCCC1 | 2 | 5 | 73 |  |  |  |
| Cc1ccc(C(=O)N2CCC3CCCCC3C2)cc1S(=O)(=O)N1CCS(=O)(=O)CC1 (stereo not drawn) | 7740 | 2 | 99 |  |  |  |
| Cc1ccc(C(=O)NC2CCCCC2)cc1S(=O)(=O)N1CCCC1 | 181 | 21 | 81 |  |  |  |
| Cc1ccc(C(=O)N[C@H](C)C2CCCCC2)cc1S(=O)(=O)N1CCCCC1 | 45 | 18 | 85 |  |  |  |
| O=C(NC1CCCCC1)c1cccc(S(=O)(=O)N2CCCC2)c1 |  | > 20000 |  |  |  |  |
| Cc1ccc(C(=O)Nc2ccccc2Cl)cc1S(=O)(=O)N1CCCCC1 | 13 | 5 | 89 |  |  |  |
| Cc1ccc(C(=O)N2CCC3CCCCC3C2)cc1S(=O)(=O)N1CCC(O)CC1 (stereo not drawn) | 37 | 215 | 86 |  |  |  |
| COc1ccccc1NC(=O)c1ccc(C)c(S(=O)(=O)N2CCCCC2)c1 | 9 | 21 | 91 |  |  |  |
| Cc1ccc(C(=O)N2CCC3CCCCC3C2)cc1S(=O)(=O)N1CCN(C(C)C)CC1 (stereo not drawn) |  | 588 | 45 |  |  |  |
| O=C(c1cccc(S(=O)(=O)N2CCCC2)c1)N1CC[C@@H]2CCCC[C@H]2C1 (relative stereo) |  | > 20000 |  |  |  |  |
| Cc1ccc(C(=O)Nc2ccccc2S(C)(=O)=O)cc1S(=O)(=O)N1CCCCC1 | 66 | 6 | 96 |  |  |  |
| O=C(c1ccc(C2CCCCC2)c(S(=O)(=O)N2CCCC2)c1)N1CCC2CCCCC2C1 (stereo not drawn) |  | > 20000 |  |  |  |  |
| Cc1ccc(C(=O)N2CCC3CCCCC3C2)cc1S(=O)(=O)NCC(C)C (stereo not drawn) | 939 | 14 | 96 |  |  |  |
| Cc1ccc(C(=O)N2CC[C@@H]3CCCC[C@H]3C2)cc1S(=O)(=O)N1CCCCC1 (relative stereo) | 6890 | 1 | 93 |  |  |  |
| Cc1ccc(C(=O)N2CCC3CCCCC3C2)cc1S(=O)(=O)N1CCC1 (stereo not drawn) | > 1500 | 13 | 94 |  |  |  |
| Cc1ccc(C(=O)Nc2cccc(Cl)c2)cc1S(=O)(=O)N1CCCCC1 | 31 | 27 | 80 |  |  |  |
| Cc1ccc(C(=O)N2CCCCC2)cc1S(=O)(=O)N1CCCCC1 | > 240 | 82 |  | 85 |  |  |
| Cc1ccc(C(=O)Nc2nccc3ccccc23)cc1S(=O)(=O)N1CCCCC1 | 25 | 1 | 98 |  |  |  |

| Compound | Selectivity ratio (Homo sapiens) | EC50 (Cannabinoid receptor 2 [1]) [nM] | Activity (Cannabinoid receptor 2 [2]) [%] | Emax (Cannabinoid receptor 2 [2]) [%] | Ki (Cannabinoid receptor 2 [3]) [nM] | Ki (Cannabinoid receptor 1) [nM] |
| --- | --- | --- | --- | --- | --- | --- |
| Cc1ccc(C(=O)N(C)c2ccccc2Cl)cc1S(=O)(=O)N1CCCCC1 |  | > 20000 |  |  |  |  |
| Cc1ccc(C(=O)N2CCC3CCCCC3C2)cc1S(=O)(=O)N1CCCC1 (stereo not drawn) | 2240 | 4 | 94 |  |  |  |
| Cc1ccc(C(=O)N2CCC3CCCCC3C2)cc1S(=O)(=O)NC(C)C (stereo not drawn) | 0.1 | 2280 | 101 |  |  |  |
| Cc1ccc(C(=O)Oc2cccc3cccnc23)cc1S(=O)(=O)N1CCCCC1 | 1 | < 1 | 99 |  | 4 | 3 |
| Cc1ccc(C(=O)N2CCC3CCCCC3C2)cc1S(=O)(=O)N1CCOCC1 (stereo not drawn) | 2640 | 5 | 104 |  |  |  |
| Cc1ccc(C(=O)N2CCC3CCCCC3C2)cc1S(=O)(=O)N1CCCCCC1 (stereo not drawn) | 3280 | 2 | 100 |  |  |  |
| Cc1ccc(C(=O)N(C)C2CCCCC2)cc1S(=O)(=O)N1CCCCC1 | 38 | 119 | 86 |  |  |  |
| CC(C)c1ccc(C(=O)NC2CCCCC2)cc1S(=O)(=O)N1CCCC1 | 60 | 4 | 86 |  |  |  |
| Cc1ccc(C(=O)Nc2ccccc2C(F)(F)F)cc1S(=O)(=O)N1CCCCC1 | 96 | 2 | 92 |  |  |  |
| Cc1ccc(C(=O)N2CCCC3CCCCC32)cc1S(=O)(=O)N1CCCCC1 (stereo not drawn) | 94 | 6 | 82 |  |  |  |
| Cc1ccc(C(=O)Nc2ccccc2)cc1S(=O)(=O)N1CCCCC1 | 6 | 139 | 74 |  |  |  |
| Cc1ccc(C(=O)Nc2ccc3ccccc3n2)cc1S(=O)(=O)N1CCCCC1 |  | 195 | 45 |  |  |  |
| O=C(c1ccc(Cl)c(S(=O)(=O)N2CCCC2)c1)N1CC[C@@H]2CCCC[C@H]2C1 (relative stereo) | 3770 | 3 | 89 |  |  |  |
| Cc1ccc(C(=O)N2CCC3CCCCC3C2)cc1S(=O)(=O)Nc1ccccc1 (stereo not drawn) |  | > 20000 |  |  |  |  |
| Cc1ccccc1NC(=O)c1ccc(C)c(S(=O)(=O)N2CCCCC2)c1 | 1.5 | 154 | 76 |  |  |  |
| O=C(c1ccc(Cl)c(S(=O)(=O)N2CCCC2)c1)N1CCC2CCCCC2C1 (stereo not drawn) | 520 | 4 | 93 |  |  |  |
| Cc1ccc(C(=O)N2CCC3CCCCC3C2)cc1S(=O)(=O)N1CCSCC1 (stereo not drawn) | 3250 | 1 | 90 |  |  |  |
| Cc1ccc(C(=O)Nc2ccc(Cl)cc2)cc1S(=O)(=O)N1CCCCC1 |  | 14100 | 117 |  |  |  |
| Cc1ccc(C(=O)Nc2cccc3cccnc23)cc1S(=O)(=O)N1CCCCC1 | 7 | 4 | 100 |  |  |  |
| Cc1ccc(C(=O)N2CCC3CCCCC3C2)cc1S(=O)(=O)N1CCCCC1 (stereo not drawn) | 4330 | 1.5 | 95 |  |  |  |
| O=C(NCC1CCOCC1)c1cnc(Nc2ccc(Cl)cc2Cl)nc1C(F)(F)F | > 470 |  | 95 |  |  |  |
| COc1ccc2c(c1)c(CCN1CCOCC1)c(C)n2C(=O)c1cccc(Cl)c1Cl |  | 0.65 | 44 |  |  |  |
